# Assay results from different studies.
# Each line is one published result; the experiments were not run side by side.
# Target: Serine/threonine-protein kinase MARK2 (MARK2, Homo sapiens, UniProt Q7KZI7)
SMILES,observed,action,method,tested at,quantity,result
C=CC(=O)N1CCC[C@@H](n2nc(-c3ccc(Oc4ccccc4)cc3)c3c(N)ncnc32)C1,enzyme activity,inhibitor,,1 µM,inhibition,10%
C1=C/COCc2cc(ccc2OCCN2CCCC2)Nc2nccc(n2)-c2cccc(c2)COC/1,binding,,,0.1 µM,remaining binding,66%
C=CC(=O)N1CCC([C@@H]2CCNc3c(C(N)=O)c(-c4ccc(Oc5ccccc5)cc4)nn32)CC1,enzyme activity,inhibitor,,1 µM,inhibition,0%
COc1ccc2oc(-c3ccc4nc(N)oc4c3)c/c(=N\c3ccccc3NC(=O)CCN)c2c1,binding,,,1 µM,remaining binding,97%
COc1ccc2[nH]c3c4[nH]c5ccc(OC)cc5c4c4c(c3c2c1)C(=O)NC4=O,binding,,,1 µM,remaining binding,71%
Cc1cc(O)c(-c2ccc([C@@H](C)CN(C)C)cc2)c2c1[nH]c(=O)c1sccc12,enzyme activity,inhibitor,,0.1 µM,inhibition,4.31%
CCCCC(=O)Nc1ccc(-c2ccc3ncn(CCC)c(=O)c3c2)cn1,binding,,competition with immobilised ligand,0.5 µM,remaining binding,92%
Cc1ccc(NC(=O)c2ccnc(C(F)(F)F)c2)cc1-c1cc(OCCO)nc(N2CCOCC2)c1,binding,,,1 µM,remaining binding,99%
